Laboratory results taken from paper PMC3419596 (Cell stem cell, 2012).
“Also recorded” adds a separate entry of the source. Where two headings read alike, the source gives them in different places.

What was measured:
TGFBR2 [1] = experiment: TGFBR2 internalization; type: cell-based; conditions: HA-TGFBR2-mCherry, presence of TGFβ2 ligand
T-GFP mESCs = experiment: Mesoderm inhibition assay, T-GFP mESC flow cytometry; type: cell-based, mouse; conditions: added at day 1 of differentiation
Myh6-GFP mESC = experiment: mESC cardiogenesis assay, Myh6-GFP reporter; type: cell-based, mouse
H9 hESC = experiment: hESC; type: cell-based, human
TGFβ2 signaling = experiment: SBE4-Luc; type: cell-based, human; conditions: for IC50: read-out: IC50 TGFβ2 signaling inhibition (SBE4-Luc)
Summary of the method: (§1)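 HEK293T cells grown in high-glucose DMEM with 1% FBS are co-transfected with SBE4-firefly luciferase and CMV-Renilla luciferase. After 12 h adhesion they are stimulated with Activin A or TGFβ2 (15 ng/ml each), with inhibitor added at the same time. Luminescence is read by dual-luciferase assay. IC50 comes from a log(inhibitor) vs normalized response fit, with toxic doses excluded; Emax is given as % inhibition. Data are mean ± SEM.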

[2] = target: type II (TGFBR2) TGFβ receptor (Homo sapiens, UniProt P37173); experiment: TGFBR2 kinase activity; type: biochemical
[3] = test system: SMAD2/3 phosphorylation induced by Activin A; experiment: p-SMAD2/3 Western blot in HEK293T cells, Activin A stimulation; type: cell-based, human
Summary of the method: (§2)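 HEK293T cells are treated with test compound and stimulated with Activin A or TGFβ. Cells are washed in cold PBS, lifted with enzyme-free buffer and lysed in ice-cold RIPA with protease and phosphatase inhibitors. Lysates are run on 10% SDS-Tris-glycine gels, blotted to PVDF and blocked and probed in 5% skim milk/TBST; detection by ECL or infrared imaging. p-SMAD2/3 is normalized to GAPD and total SMAD2/3 and reported as % inhibition.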

HEK293T cells = experiment: Toxicity control for inhibitory activity; type: cell-based, human
Summary of the method: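 Toxicity in the reporter assays is judged from Renilla luciferase levels, Alamar Blue viability or microscopy. Doses judged toxic are removed before IC50/EC50 curve fitting.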

TGFBR1 = TGFBR1 protein levels by Western blot, overexpressed in HEK293T; type: cell-based, human; conditions: 24h, 5μM
Wnt signaling = Wnt signaling inhibition; type: cell-based
[4] = test system: SMAD2/3 phosphorylation induced by TGFβ2; experiment: p-SMAD2/3 Western blot in HEK293T cells, TGFβ2 stimulation; type: cell-based, human
Summary of the method: as §2

BMP signaling = BMP signaling inhibition; type: cell-based
[5] = test system: Cripto−/− mESC, TGFβ2-induced mesoderm; experiment: T gene expression in Cripto−/− mESC, mesoderm induced by TGFβ2; type: cell-based, mouse
Summary of the method: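 Cripto−/− mESC were moved to serum-free conditions as embryoid bodies. At day 2 of EB formation they received 15 ng/ml TGFβ2 together with test compound. T expression was measured by RT-qPCR. Comparisons were made against a no-TGFβ2 control and against TGFβ2 alone. Mean ± SEM of ≥3 biological replicates; Student's t-test.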

[6] = test system: TGFβ2 signaling (Lefty1 target gene); experiment: Lefty1 mRNA in Cripto−/− mESC, TGFβ2-induced; type: cell-based, mouse; conditions: Cripto−/− mESCs
Summary of the method: (§3)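 Cripto−/− mESCs are moved to serum-free conditions. At day 2 of embryoid body formation they receive 15 ng/ml Activin A or 15 ng/ml TGFβ2 together with test compound. Lefty1 mRNA is measured by RT-qPCR (SYBR Green) on cDNA from total RNA. The TGFβ2 arm is also run as a time course, with a serum-free-medium-alone control. Data are mean ± SEM of ≥3 biological replicates; Student's t-test.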

calcium channel = experiment: Calcium inhibition as mechanism of ITD-1 activities
mESC = experiment: RT-qPCR of germ layer and lineage markers in mESC; type: cell-based, mouse
Activin A signaling = experiment: SBE4-Luc; type: cell-based, human; conditions: HEK293T, Activin A 15ng/ml
Summary of the method: as §1

[7] = test system: other tyrosine kinase receptors; experiment: Levels of other tyrosine kinase receptors; type: cell-based
TGFBR2 [8] = experiment: TGFBR2 protein levels by Western blot; type: cell-based, human; conditions: overexpressed in HEK293T, 24h, 5μM
TGFBR2 [9] = target: TGFBR2 (Homo sapiens, UniProt P37173); experiment: TGFBR2 protein levels by Western blot; type: cell-based; conditions: HEK293T, DLD1 and A549 cells, 5μM
HA-TGFBR2-mCherry = experiment: Flow cytometry receptor degradation assay with HA-TGFBR2-mCherry in HEK293T; type: cell-based, human
[10] = test system: Cripto−/− mESC, Activin A-induced mesoderm; experiment: T gene expression in Cripto−/− mESC, mesoderm induced by Activin A; type: cell-based, mouse
Summary of the method: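 Mesoderm assay in Cripto−/− mESCs under serum-free conditions. At day 2 of embryoid body formation, cells are given 15 ng/ml Activin A plus test compound. T (Brachyury) mRNA is quantified by RT-qPCR (SYBR Green) on cDNA from total RNA and compared with no-Activin and Activin-alone controls. Data are mean ± SEM of ≥3 biological replicates; Student's t-test.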

[11] = target: type I (TGFBR1) TGFβ receptor (Homo sapiens, UniProt P36897); experiment: TGFBR1 kinase activity; type: biochemical
[12] = test system: Activin A signaling (Lefty1 target gene); experiment: Lefty1 mRNA in Cripto−/− mESC, Activin A-induced; type: cell-based, mouse; conditions: 5μM, Cripto−/− mESCs
Summary of the method: as §3

[13] = added day 3-5 of differentiation
[14] = given at day 1 of differentiation

type II (TGFBR2) TGFβ receptor, sequence (P37173 23-567, species assumed): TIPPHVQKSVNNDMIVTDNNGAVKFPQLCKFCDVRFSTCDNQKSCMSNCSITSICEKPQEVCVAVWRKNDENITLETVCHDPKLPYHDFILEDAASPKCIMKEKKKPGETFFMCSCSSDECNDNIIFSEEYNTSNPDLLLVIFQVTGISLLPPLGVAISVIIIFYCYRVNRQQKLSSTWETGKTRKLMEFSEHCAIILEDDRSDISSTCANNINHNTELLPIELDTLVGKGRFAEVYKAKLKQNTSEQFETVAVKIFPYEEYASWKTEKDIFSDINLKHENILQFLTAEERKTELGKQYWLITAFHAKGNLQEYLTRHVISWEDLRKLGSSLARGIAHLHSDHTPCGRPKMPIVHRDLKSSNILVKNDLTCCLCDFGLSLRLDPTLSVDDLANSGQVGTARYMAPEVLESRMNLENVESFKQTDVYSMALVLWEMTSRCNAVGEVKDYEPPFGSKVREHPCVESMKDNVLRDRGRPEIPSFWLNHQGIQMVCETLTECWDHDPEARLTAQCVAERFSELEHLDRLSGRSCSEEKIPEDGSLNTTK
TGFBR2 (Homo sapiens, UniProt P37173), sequence (P37173 23-567): as the sequence (P37173 23-567, species assumed) above
type I (TGFBR1) TGFβ receptor, sequence (P36897 34-503, species assumed): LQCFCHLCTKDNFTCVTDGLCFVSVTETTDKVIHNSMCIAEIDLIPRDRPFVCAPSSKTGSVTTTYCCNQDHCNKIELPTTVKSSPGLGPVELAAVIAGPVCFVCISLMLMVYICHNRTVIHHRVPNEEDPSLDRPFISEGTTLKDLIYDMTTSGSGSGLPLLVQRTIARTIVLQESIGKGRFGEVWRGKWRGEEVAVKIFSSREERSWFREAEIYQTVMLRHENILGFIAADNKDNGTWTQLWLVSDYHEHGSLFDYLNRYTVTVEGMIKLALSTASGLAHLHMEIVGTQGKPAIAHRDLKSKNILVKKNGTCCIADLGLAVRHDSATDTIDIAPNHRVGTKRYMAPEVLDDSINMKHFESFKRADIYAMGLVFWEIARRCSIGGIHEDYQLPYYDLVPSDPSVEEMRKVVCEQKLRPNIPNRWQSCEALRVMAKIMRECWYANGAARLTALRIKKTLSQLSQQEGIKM

NC(=O)c1ccc(-c2nc(-c3ccc4c(c3)OCO4)c(-c3ccccn3)[nH]2)cc1 [SB-431542, reference compound]
immediate internalization of TGFBR2 (TGFBR2 [1]): abolished internalization
mesoderm induction (T-GFP+ cells) (T-GFP mESCs): diminished the number of mesoderm cells
cardiogenesis (Myh6-GFP) (Myh6-GFP mESC; [13]): drove cardiomyogenesis
cardiogenesis in hESC (H9 hESC; mesoderm patterning stage, data not shown): completely blocked cardiogenesis
IC50 (TGFβ2 signaling; Homo sapiens, HEK-293T): 70 nM

IWP
mesoderm induction (T-GFP+ cells) (T-GFP mESCs): diminished the number of mesoderm cells

CCOC(=O)C1=C(C)NC2=C(C(=O)CC(C)(C)C2)C1c1ccc(-c2ccccc2)cc1 (stereo not drawn) [ITD-1]
TGFBR2 kinase activity [2]: did not block the kinase activity
phosphorylation of SMAD2/3 in response to Activin A [3]: only minimally
toxicity as cause of inhibitory activity (HEK293T cells): Toxicity was not responsible
TGFBR1 protein levels (TGFBR1): did not affect TGFBR1
Wnt signaling inhibition (Wnt signaling): did not inhibit Wnt signaling; also recorded: not inhibited
phosphorylation of SMAD2/3 induced by TGFβ2 [4]: potently blocked phosphorylation
BMP signaling inhibition (BMP signaling): not inhibited
immediate internalization of TGFBR2 (TGFBR2 [1]): did not block immediate internalization of TGFBR2
mesoderm induced by TGFβ (T gene expression) [5]: selectively blocked mesoderm induced by TGFβ
induction of Lefty1 in response to TGFβ2 ([6]; 5μM): effectively blocked induction
additional time needed to inhibit Lefty1 expression compared to SB-431542 ([6]; TGFβ2 treatment): ~ 3 h
mesoderm induction (T-GFP+ cells) (T-GFP mESCs): diminished the number of mesoderm cells
role of calcium inhibition in ITD-1 activities (calcium channel): no evidence was found for a role through calcium inhibition
germ layer markers at day 5 (RT-qPCR) (mESC; [14]): induced ectoderm at the expense of mesoderm
lineage markers at day 10 (RT-qPCR) (mESC; [14]): markers for mesoderm tissues such as heart, endothelium, smooth muscle and blood were all downregulated, while neural markers were upregulated
marker expression at day 5 (RT-qPCR) (mESC; mESC treated day 3-5): only the cardiac progenitor specific markers Kdr and Mesp1 were increased
marker expression at day 10 (RT-qPCR) (mESC; mESC treated day 3-5): only cardiac-specific markers were increased
Activin A signal inhibition (SBE4-Luc) (Activin A signaling): weak and partial inhibitor
effect on other tyrosine kinase receptors [7]: did not affect other tyrosine kinase receptors
TGFBR2 protein levels (TGFBR2 [8]): strongly downregulated TGFBR2 protein levels
endogenous TGFBR2 levels (TGFBR2 [9]): decreased endogenous TGFBR2 levels
cardiogenesis (Myh6-GFP) (Myh6-GFP mESC; added day 1-3 of differentiation, before mesoderm induction): completely abolished cardiogenesis
cardiogenesis (Myh6-GFP) (Myh6-GFP mESC; [13]): drove cardiomyogenesis; also recorded: optimally promoted cardiogenesis and beating cell clusters
Emax, maximal depletion of HA-TGFBR2 (HA-TGFBR2-mCherry; cell surface receptor): ~ 80%
time needed to reduce TGFBR2 levels (HA-TGFBR2-mCherry; time course, flow cytometry): At least 6 h
time of maximum reduction of TGFBR2 levels (HA-TGFBR2-mCherry; time course, flow cytometry): ≤ 24 h
Emax, maximal depletion of TGFBR2-mCherry (HA-TGFBR2-mCherry; total receptor): ~ 50%
mesoderm induced by Activin A (T gene expression) [10]: not by Activin A
TGFBR1 kinase activity [11]: did not block the kinase activity
enhancement of TNNT2+ cardiomyocyte yield (H9 hESC; added day 1-5, analysed day 6): ~ 30%
resulting cardiomyocytes (TNNT2+) (H9 hESC; added day 1-5, analysed day 6): ~ 60%
induction of Lefty1 in response to Activin A [12]: not to Activin A
efficacy of TGFβ2 signaling inhibition (Emax, % inhibition) (TGFβ2 signaling; HEK293T, SBE4-Luc): 92%
IC50 (TGFβ2 signaling; HEK293T, TGFβ2 15ng/ml): 850 nM

c1cc(-c2cnn3cc(-c4ccc(OCCN5CCCCC5)cc4)cnc23)ccn1 [Dorsomorphin]
mesoderm induction (T-GFP+ cells) (T-GFP mESCs): did not affect mesoderm

c1ccc(-c2[nH]ncc2-c2ccnc3ccccc23)nc1 [LY-364947, reference compound]
mesoderm induction (T-GFP+ cells) (T-GFP mESCs): diminished the number of mesoderm cells
cardiogenesis (Myh6-GFP) (Myh6-GFP mESC; [13]): drove cardiomyogenesis

CCOC(=O)C1=C(C)NC2=C(C(=O)CC(C)(C)C2)C1c1ccc(-c2ccccc2)cc1 (stereo not drawn) [ITD-1(+)]
cardiogenesis (Myh6-GFP) (Myh6-GFP mESC; [13]): drove cardiomyogenesis

B1: TGFβ2: TGFβ family member ligand added to ESC cultures (protein, UniProt P61812 303-414, looked up)
Transforming growth factor …: ALDAAYCFRNVQDNCCLRPLYIDFKRDLGWKWIHEPKGYNANFCAGACPYLWSSDTQHSRVLSLYNTINPEASASPCCVSQDLEPLTILYYIGKTPKIEQLSNMIVKSCKCS
cardiogenesis (Myh6-GFP) (Myh6-GFP mESC; [13]): inhibited cardiogenesis
